Legend:
Settings in all cases: stereoisomer not certain
Or1m1 (Mus musculus) = target: T1, Or1m1 (Mus musculus) (UniProt Q8VFM9)
T1 sequence (whole entry): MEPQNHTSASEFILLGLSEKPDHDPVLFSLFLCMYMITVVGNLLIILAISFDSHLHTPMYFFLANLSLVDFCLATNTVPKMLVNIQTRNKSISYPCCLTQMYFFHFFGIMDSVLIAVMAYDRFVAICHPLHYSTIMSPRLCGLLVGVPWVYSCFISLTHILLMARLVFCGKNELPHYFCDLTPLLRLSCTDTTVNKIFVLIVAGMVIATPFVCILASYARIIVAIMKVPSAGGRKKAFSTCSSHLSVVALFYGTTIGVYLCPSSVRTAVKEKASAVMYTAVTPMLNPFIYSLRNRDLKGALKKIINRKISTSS
Method in brief: (§1)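 Transient luciferase assays in mammalian cell lines were common, though methods varied by source. The values come from published papers and their supplementary material, with extra details from the original authors when needed. Responsive refers to a measured signal the original authors judged statistically different from baseline, and non-responsive (inactive) to the remainder.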

Or2c1 (Mus musculus) = target: T2, Or2c1 (Mus musculus) (UniProt P23275)
T2 sequence (whole entry): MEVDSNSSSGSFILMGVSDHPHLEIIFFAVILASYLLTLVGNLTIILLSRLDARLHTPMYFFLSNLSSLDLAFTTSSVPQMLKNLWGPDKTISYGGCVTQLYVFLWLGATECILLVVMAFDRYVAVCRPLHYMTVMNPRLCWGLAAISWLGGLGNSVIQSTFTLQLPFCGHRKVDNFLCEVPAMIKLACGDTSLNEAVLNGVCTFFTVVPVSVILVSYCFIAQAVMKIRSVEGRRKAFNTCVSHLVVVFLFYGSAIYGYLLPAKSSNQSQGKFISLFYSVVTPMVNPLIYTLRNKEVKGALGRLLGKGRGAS
Method in brief: as §1

Or5ar1 (Mus musculus) = target: T3, Or5ar1 (Mus musculus) (UniProt Q8VGS3)
T3 sequence (whole entry): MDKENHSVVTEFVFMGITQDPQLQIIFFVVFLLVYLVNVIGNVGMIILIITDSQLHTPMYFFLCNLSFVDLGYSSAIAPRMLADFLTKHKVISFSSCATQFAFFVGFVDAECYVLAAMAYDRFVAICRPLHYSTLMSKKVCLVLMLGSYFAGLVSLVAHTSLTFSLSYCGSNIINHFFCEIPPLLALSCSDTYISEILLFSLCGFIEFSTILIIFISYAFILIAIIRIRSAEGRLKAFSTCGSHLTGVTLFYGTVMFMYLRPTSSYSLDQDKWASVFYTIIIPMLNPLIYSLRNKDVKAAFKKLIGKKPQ
Method in brief: as §1
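Further: active if original authors judged signal statistically different from baseline.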

SMILES	odorant receptor agonist call (Or1m1 (Mus musculus))	odorant receptor agonist call (Or2c1 (Mus musculus))	odorant receptor agonist call (Or5ar1 (Mus musculus))
c1ccccc1	inactive	inactive	inactive
CCCCCC=O	inactive	inactive	inactive
CCCCCCCC(C)=O	inactive	inactive	inactive
CCCCCOC(=O)CCCCC	inactive	active	inactive
CCCCCCCCC(=O)O	inactive	active	inactive
CC12CCC(CC1=O)C2(C)C (stereo unspecified)	inactive	inactive	inactive
CCCCOC=O	inactive	inactive	inactive
CCC(=O)O	inactive	inactive	inactive
O=C1Cc2ccccc2O1	inactive	active	inactive
CCSCC	inactive		inactive
CCc1occc(=O)c1O	inactive		inactive
C=C(CC)CCCC(C)(C)O	inactive		inactive
CC(C)CS	inactive		inactive
C=CC(=C)CCC=C(C)CCC=C(C)C	inactive		inactive
CCCCCCC=CC=O	inactive		inactive
Cc1ccccc1OC(=O)C(C)C	inactive		inactive
CC(=O)OCCc1ccccc1	inactive		inactive
Cc1ccc(C(C)C)cc1	inactive		inactive
CCCCCCC(C)O (stereo unspecified)	inactive		inactive
CNc1ccccc1C(=O)OC	inactive		inactive
Cc1ccc(OC(=O)C(C)C)cc1	inactive		inactive
CCCCCC=CCCC=O	inactive		inactive
CCOC(=O)CC(C)C	inactive		inactive

SMILES	odorant receptor agonist call (Or1m1 (Mus musculus))	odorant receptor agonist call (Or2c1 (Mus musculus))	odorant receptor agonist call (Or5ar1 (Mus musculus))
CC=Cc1ccc(OC)cc1	inactive		inactive
CC(=O)C1(C)CC2=C(CCCC2(C)C)CC1C (stereo unspecified)	inactive		inactive
CCOC(=O)C(C)CC (stereo unspecified)	inactive		inactive
CC(C)CCN	inactive		inactive
CCCCCC(=Cc1ccccc1)C(OC)OC	inactive		active
COc1nccnc1C	inactive		inactive
OCCCCCCCCCO	inactive		inactive
C1CCOCC1	inactive		inactive
O=C(O)C1CCC1	inactive		inactive
CCCCCCCCC=CC=O	inactive		inactive
C=C(C)C1CC=C(C)CC1 (stereo unspecified)	inactive		inactive
CCCCCCCCOC=O	inactive		inactive
O=C(O)CCCCCCCCC(=O)O	inactive		inactive
CCc1ccc(O)cc1	inactive		inactive
C=CC(=C)CCC=C(C)C	inactive		inactive
CCCCCOC(=O)CCC	inactive		inactive
CC(=O)OCc1ccc2c(c1)OCO2	inactive		inactive
CCC(C)O (stereo unspecified)	inactive		inactive
CC(CC=O)CCCC(C)(C)O (stereo unspecified)	inactive		inactive
OCCc1ccccc1	inactive		inactive
CCSSCC	inactive		inactive
CCCO	inactive		inactive
CCCCCC(C=O)=Cc1ccccc1	inactive		inactive
